Key:
Format in all cases: functional
HL-60 [1] = assay: Cell cycle arrest in human HL-60 cells assessed as decrease in accumulation of cells at S-phase at 2.29 uM measured after 24 hrs by propidium iodide staining based flow cytometry relative to control; parameters: scale not given: the % may be the effect or the level left
HL-60 [2] = assay: Cell cycle arrest in human HL-60 cells assessed as decrease in accumulation of cells at G2/M-phase at 2.29 uM measured after 24 hrs by propidium iodide staining based flow cytometry relative to control; parameters: scale not given: the % may be the effect or the level left
A498 = assay: Growth inhibition of human A498 cells measured after 48 hrs by SRB assay
Method in brief: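 NCI 60-line format with five concentrations (10-fold or ½-log serial dilutions) from DMSO stocks in medium with 50 μg/mL gentamicin. Cells preincubated 24 h, then exposed 48 h at 37°C, 5% CO2. Time-zero plates TCA-fixed. SRB absorbance read at 515 nm. GI50 taken from [(Ti−Tz)/(C−Tz)]×100 = 50. Out-of-range values are expressed as > or < the highest or lowest concentration tested.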

HL-60 [3] = assay: Cell cycle arrest in human HL-60 cells assessed as increase in accumulation of cells at G0/G1-phase at 2.29 uM measured after 24 hrs by propidium iodide staining based flow cytometry relative to control
HL-60 [4] = assay: Cell cycle arrest in human HL-60 cells assessed as decrease in accumulation of cells at G2/M-phase at 2.32 uM measured after 24 hrs by propidium iodide staining based flow cytometry relative to control; parameters: scale not given: the % may be the effect or the level left
HL-60 [5] = assay: Cell cycle arrest in human HL-60 cells assessed as increase in accumulation of cells at G0/G1-phase at 2.32 uM measured after 24 hrs by propidium iodide staining based flow cytometry relative to control
SR = assay: Growth inhibition of human SR cells measured after 48 hrs by SRB assay
Method in brief: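 NCI 60-line SRB screen: cells seeded […], grown 24 h at 37°C, 5% CO2, then exposed 48 h to five concentrations (10-fold or ½-log dilutions from DMSO stock). Adherent cells fixed with cold TCA (final 10%), suspension cells with 80% TCA (final 16%); SRB stained, read at 515 nm. GI50 from time-zero, control and treated absorbances.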

HL-60 [6] = assay: Cell cycle arrest in human HL-60 cells assessed as decrease in accumulation of cells at S-phase at 2.32 uM measured after 24 hrs by propidium iodide staining based flow cytometry relative to control; parameters: scale not given: the % may be the effect or the level left

Compound | Activity (HL-60 [1]) [%] | Activity (HL-60 [2]) [%] | GI50 (A498) [µM] | TGI (A498) [µM] | fold change (FC) (HL-60 [3]) | Activity (HL-60 [4]) [%] | fold change (FC) (HL-60 [5]) | GI50 (SR) [µM] | TGI (SR) [µM] | CC50 (SR; read-out: LC50 (the source's name)) [µM] | Activity (HL-60 [6]) [%]
O=[N+]([O-])c1cc(/C=N/Nc2nc(-c3ccc(Cl)cc3)cs2)ccc1Cl | 7.3 | 12.8 | 14.8 | 39.6 | 1.13 | – | – | – | – | – | –
CCOc1cc(/C=N/Nc2nc(-c3cccc([N+](=O)[O-])c3)cs2)ccc1O | – | – | 20.2 | 44.8 | – | 63.5 | 1.28 | 3.07 | > 100 | > 100 | 2.5

— ChEMBL document CHEMBL6177937, “Design, synthesis, and biological evaluation of novel thiazole derivatives as PI3K/mTOR dual inhibitors” (RSC Med Chem, 2024)
